Experimental data: PMC3567257 (Biochemistry, 2012)
Numbering of substitutions follows the chain as printed. Where a name gives a salt, the structure may show the parent alone. Read-outs that look alike come from different tables or passages of the source.

Experiments:
[1] = molecular target: T1, JARID1A PHD3 (Homo sapiens, UniProt P29375); assay: HaloTag assay for histone peptide binding; conditions: for effect on JARID1A PHD3 binding to H3K4me3 peptide in HaloTag assay: compound 0–200 μM
T1 sequence (P29375 1601-1660): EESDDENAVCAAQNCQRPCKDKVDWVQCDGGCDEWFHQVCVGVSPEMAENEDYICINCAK
In short: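 (HQ)5-HaloTag-JARID1A PHD3 (40 μM as added) is captured on HaloTag-ligand plates for 2 h with shaking, then washed with HBST. […] Detection uses streptavidin-HRP (1:2,000, 20 min), six washes and chemiluminescence. Diluent is StabilCoat with 0.5 mM TCEP, at ambient temperature. IC50 is fitted from relative binding versus log[inhibitor].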

[2] = molecular target: T2, AIRE PHD1 (Homo sapiens, UniProt O43918); assay: HaloTag assay counterscreen; assay type: binding; conditions: 0, 50, 100, 200 μM
T2 sequence (O43918 293-354): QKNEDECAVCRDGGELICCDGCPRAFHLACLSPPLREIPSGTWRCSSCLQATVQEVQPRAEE

[3] = molecular target: T3, BHC80 PHD (Homo sapiens, UniProt Q96BD5); assay: HaloTag assay counterscreen; assay type: binding; conditions: 0, 50, 100, 200 μM
[4] = molecular target: T4, RAG2 PHD (Mus musculus, UniProt P21784); assay: HaloTag assay counterscreen; assay type: binding; conditions: 0, 50, 100, 200 μM
T4 sequence (P21784 414-487): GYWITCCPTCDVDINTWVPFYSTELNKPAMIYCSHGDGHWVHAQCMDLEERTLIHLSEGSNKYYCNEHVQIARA

[5] = molecular target: T5, JMJD2A DTD (Homo sapiens, UniProt O75164); assay: HaloTag assay counterscreen; assay type: binding; conditions: 0, 50, 100, 200 μM
T5 sequence (O75164 895-1011): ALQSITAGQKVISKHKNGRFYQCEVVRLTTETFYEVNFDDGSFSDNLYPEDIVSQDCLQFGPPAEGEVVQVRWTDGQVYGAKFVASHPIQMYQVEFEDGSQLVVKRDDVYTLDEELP

[6] = molecular target: T6, GST-JARID1A PHD3 (Homo sapiens, UniProt P29375); assay: Fluorescence polarization binding assay; conditions: for loss of polarization (loss of peptide binding): up to 200 μM
T6 sequence (P29375 1601-1660): T1 sequence (P29375 1601-1660)

[7] = molecular target: T1, JARID1A PHD3; assay: Zinc ejection study; assay type: biochemical; conditions: for zinc release from JARID1A PHD3 (PAR assay): increasing concentrations
In short: (§1)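 His6-JARID1A PHD3 or (HQ)5-HaloTag reader-domain fusion at 5 μM was treated with increasing test compound concentrations in 10 mM PAR, 30 mM HEPES, 150 mM NaCl, pH 7.4, 5% v/v DMSO. Triplicates were shaken 10 min. A boiled DMSO-only sample served as the destabilization-induced zinc release reference. Zinc release was read as absorbance at 500 nm, with DMSO-only values subtracted.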

[8] = molecular target: T7, wild-type (WT) JARID1A PHD3 (Homo sapiens, UniProt P29375); assay: Dose ratio; assay type: binding; conditions: di-N-desethylamiodarone 0, 20, 40, 80 μM; tegaserod maleate 0, 80, 160, 320 μM
T7 sequence (P29375 1601-1660): T1 sequence (P29375 1601-1660)

[9] = system: JARID1A PHD3 D1624 mutants; assay: Dose ratio; assay type: binding; conditions: di-N-desethylamiodarone 0, 20, 40, 80 μM; tegaserod maleate 0, 80, 160, 320 μM
In short: (§2)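 Fluorescence polarization Schild analysis. Increasing GST-JARID1A PHD3 (wild type or mutant) is titrated against a fixed inhibitor concentration plus 3 nM H3(1–14)K4me3K14fluo probe. The EC50 is determined at each inhibitor level. The dose ratio is the fold change in EC50 with inhibitor relative to EC50 without inhibitor.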

[10] = system: JARID1A PHD3 D1629 mutants; assay: Dose ratio; assay type: binding; conditions: di-N-desethylamiodarone 0, 20, 40, 80 μM; tegaserod maleate 0, 80, 160, 320 μM
In short: as §2

[11] = molecular target: T1, JARID1A PHD3; assay: Affinity pull down with TMR-labeled HaloTag-JARID1A PHD3; assay type: binding; conditions: for inhibition of JARID1A PHD3 in affinity pull down: compound 0–500 μM
In short: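 Streptavidin-agarose beads are loaded with biotinylated histone peptide (about 300 pmol per 6.6 μL bed volume) in 1% BSA-HBST for 30 min. HaloTag-JARID1A PHD3 is prelabeled with TMR ligand (10 μM each, 15 min, dark) and used at 100 nM final with beads. Compound is 0–500 μM at 5% DMSO, 45 min ambient, dark. After three HBST washes, beads are boiled in SDS buffer, run on 12% SDS-PAGE and scanned for TAMRA fluorescence.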

[12] = molecular target: T2, AIRE PHD1; assay: Zinc ejection study; assay type: biochemical; conditions: compared with JARID1A PHD3
In short: as §1

[13] = molecular target: T3, BHC80 PHD; assay: Zinc ejection study; assay type: biochemical; conditions: compared with JARID1A PHD3
In short: as §1

[14] = molecular target: T8, JMJD2A double tudor domain (Homo sapiens, UniProt O75164); assay: Zinc ejection study; assay type: biochemical
T8 sequence (O75164 895-1011): T5 sequence (O75164 895-1011)
In short: as §1

[15] = molecular target: T5, JMJD2A DTD; assay: Fluorescence polarization counterscreen; assay type: binding
In short: (§3)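 Test compound titrated into GST-reader fusion at its 90% fraction-bound concentration plus 3 nM fluorescein-labeled H3(1–14) probe. Protein: AIRE PHD1 4 μM and BHC80 PHD 60 μM (K4-unmodified probe); JMJD2A DTD 4 μM and RAG2 PHD 25 μM (K4me3 probe). Buffer was 30 mM HEPES, 150 mM NaCl, pH 7.4, 0.01% Triton X-100. Triplicates read by polarization. IC50 fitted from fraction bound versus log[inhibitor].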

[16] = molecular target: T4, RAG2 PHD; assay: Fluorescence polarization counterscreen; assay type: binding; conditions: NM: Not measurable within solubility limit of compound
In short: as §3

[17] = molecular target: T2, AIRE PHD1; assay: Fluorescence polarization counterscreen; assay type: binding; conditions: H3K4-unmodified probe; NM: Not measurable within solubility limit of compound
In short: as §3

[18] = molecular target: T3, BHC80 PHD; assay: Fluorescence polarization counterscreen; assay type: binding; conditions: H3K4-unmodified probe; NM: Not measurable within solubility limit of compound
In short: as §3

[19] = molecular target: T9, JARID1A PHD3 D1629A (Homo sapiens, UniProt P29375, D1629A); assay type: binding; conditions: D1629 mutation, independent of substitution
T9 sequence (P29375 1601-1660 D1629A): T1 sequence (P29375 1601-1660) with D29A

[20] = molecular target: T10, JARID1A PHD3 D1629N (Homo sapiens, UniProt P29375, D1629N); assay type: binding; conditions: D1629 mutation, independent of substitution
T10 sequence (P29375 1601-1660 D1629N): T1 sequence (P29375 1601-1660) with D29N

T3 sequence (Q96BD5 486-543): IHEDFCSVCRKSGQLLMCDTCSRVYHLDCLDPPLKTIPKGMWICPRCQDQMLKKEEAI

Compound: CCCCc1oc2ccccc2c1C(=O)c1cc(I)c(OCCN(CC)CC)c(I)c1 [Amiodarone, amiodarone HCl]
- effect on JARID1A PHD3 binding to H3K4me3 peptide in HaloTag assay [1]: significantly reduced signal
- loss of peptide binding, AIRE PHD1, HaloTag assay [2]: but not AIRE PHD1 or BHC80 PHD
- loss of peptide binding, BHC80 PHD, HaloTag assay [3]: but not AIRE PHD1 or BHC80 PHD
- loss of peptide binding, RAG2 PHD, HaloTag assay [4]: significantly affected
- loss of peptide binding, JMJD2A DTD, HaloTag assay [5]: significantly affected
- loss of polarization (loss of peptide binding) [6]: did not cause a significant loss in polarization
- zinc release from JARID1A PHD3 (PAR assay) [7]: not causing zinc release

Compound: CCCCc1oc2ccccc2c1C(=O)c1cc(I)c(OCCNCC)c(I)c1 [Desethylamiodarone, desethylamiodarone]
- inhibition of JARID1A PHD3 in fluorescence polarization assay ([6]; within the concentration range tested): Neither dimethyl-AMI analog nor desethyl-AMI significantly inhibited

Compound: CCCCc1oc2ccccc2c1C(=O)c1cc(I)c(OCCN)c(I)c1 [Di-N-desethylamiodarone, di-N-desethylamiodarone]
- shift of EC50 / dose ratio with increasing fixed inhibitor [8]: increase in EC50 values
- shift of EC50 / dose ratio with increasing fixed inhibitor [9]: dose ratios were less pronounced than for WT JARID1A PHD3
- shift of EC50 / dose ratio with increasing fixed inhibitor [10]: dose ratios that remained near one

Compound: CSS(C)(=O)=O [MMTS, methyl methanethiosulfonate]
- EC50 ([7]; read-out: concentration for half-maximal zinc loss (PAR assay), 5 μM His6-JARID1A PHD3): 33 µM

Compound: CCc1oc2ccccc2c1C(=O)c1cc(Br)c(O)c(Br)c1 [benzbromarone]
- effect on JARID1A PHD3 binding to H3K4me3 peptide in HaloTag assay [1]: but not benzbromarone, inhibited JARID1A PHD3

Compound: CCN(CC)C(=S)SSC(=S)N(CC)CC [disulfiram, tetraethylthiuram disulfide]
- effect on JARID1A PHD3 binding to H3K4me3 peptide in HaloTag assay [1]: significantly reduced signal
- loss of peptide binding, AIRE PHD1, HaloTag assay [2]: Significant (by p-value) loss of peptide binding
- loss of peptide binding, BHC80 PHD, HaloTag assay [3]: Significant (by p-value) loss of peptide binding
- loss of peptide binding, RAG2 PHD, HaloTag assay [4]: Significant (by p-value) loss of peptide binding
- inhibition of JARID1A PHD3 in affinity pull down [11]: inhibited JARID1A PHD3
- loss of polarization (loss of peptide binding) [6]: did not cause a significant loss in polarization
- EC50 [7]: 10 µM
- susceptibility to zinc ejection, AIRE PHD1 [12]: similarly susceptible
- susceptibility to zinc ejection, BHC80 PHD [13]: similarly susceptible
- zinc release from JMJD2A double tudor domain [14]: No zinc release was observed

Compound: CCCCc1oc2ccc(NS(C)(=O)=O)cc2c1C(=O)c1ccc(OCCCN(CCCC)CCCC)cc1 [dronedarone]
- effect on JARID1A PHD3 binding to H3K4me3 peptide in HaloTag assay [1]: inhibited JARID1A PHD3

Compound: O=C(O)/C=C\C(=O)O [maleate]
- effect on JARID1A PHD3 binding to H3K4me3 peptide in HaloTag assay [1]: not maleate

Compound: c1ccc2c(c1)Nc1ccccc1S2 [phenothiazine]
- effect on JARID1A PHD3 binding to H3K4me3 peptide in HaloTag assay [1]: significantly reduced signal
- loss of polarization (loss of peptide binding) [6]: did not cause a significant loss in polarization

Compound: [H]/N=C(/NCCCCC)N/N=C/c1c[nH]c2ccc(OC)cc12 [tegaserod, Tegaserod maleate]
- effect on JARID1A PHD3 binding to H3K4me3 peptide in HaloTag assay [1]: significantly reduced signal
- loss of peptide binding, AIRE PHD1, HaloTag assay [2]: Modest reductions in binding
- loss of peptide binding, BHC80 PHD, HaloTag assay [3]: Modest reductions in binding
- loss of peptide binding, RAG2 PHD, HaloTag assay [4]: Modest reductions in binding
- loss of peptide binding, JMJD2A DTD, HaloTag assay [5]: Modest reductions in binding
- inhibition of JARID1A PHD3 in affinity pull down [11]: inhibited JARID1A PHD3
- IC50 [6]: 74 ± 16 µM
- IC50 [15]: 95 ± 9.8 µM
- IC50 towards RAG2 PHD, fluorescence polarization assay [16]: exceeded the solubility limits
- IC50 towards AIRE PHD1, fluorescence polarization assay [17]: exceeded the solubility limits
- IC50 towards BHC80 PHD, fluorescence polarization assay [18]: exceeded the solubility limits
- zinc release from JARID1A PHD3 (PAR assay) [7]: not causing zinc release
- shift of EC50 / dose ratio with increasing fixed inhibitor [8]: increase in EC50 values
- shift of EC50 / dose ratio with increasing fixed inhibitor [9]: dose ratios were less pronounced than for WT JARID1A PHD3
- shift of EC50 / dose ratio with increasing fixed inhibitor [10]: dose ratios that remained near one

Compound: H3K4me3 peptide: histone H3 peptide trimethylated at lysine 4; unlabeled competitor or fluorescein-labeled H3(1–14) probe
- IC50 ([11]; read-out: experimental IC50, peptide competition in affinity pull down): 13.6 ± 4.5 µM
- defect in affinity relative to wild-type [19]: greater than 10 fold
- defect in affinity relative to wild-type [20]: greater than 10 fold

Compound: unmethylated H3 peptide: histone H3 peptide unmodified at lysine 4 (ARTKQTARKSTEW; E(PEG-biotin) at position 12)
- inhibition of JARID1A PHD3 by peptide competition in HaloTag assay ([1]; 25 μM peptide): did not significantly inhibit
